STAT1 blocker – inhibitors of IFN-gamma induced STAT1 signaling; NIH 3T3 STAT1-luciferase reporter, luminescence; inhibition, % at 5.5 µM; 200,000 compounds, 0.35% hits;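 active means inhibition above a set limit, the mean inhibition across all tested compounds plus 3 SD, cut at about 34% in these data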
C8 TRAIL sens – caspase-8 TRAIL sensitization; inhibition (viability loss, TRAIL sensitization), % at 10 µM; 360,000 compounds, 1% hits; NB7+C8 cells + TRAIL, ATPlite viability luminescence;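 active means compounds causing at least 50% loss of cell viability in the single-dose screen, relative to plate controls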
PPC-1+TRAIL kill – PPC-1 cancer cell killing with TRAIL present | PPC-1 cells + TRAIL, ATPLite viability luminescence | 220,000 compounds, 0.41% hits | cell killing (% activity), % at 4 µM or 5 µM;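 active means cell killing above 50% in the first pass at 4 µM, then a duplicate retest at 5 µM averaging 50% or more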
STAT3 inh – STAT3 signaling inhibition. U3A cells, IL-6 STAT3-luciferase reporter, luminescence; host cell line lacks STAT1. inhibition, % at 5.5 µM. 190,000 compounds, 0.89% hits. AID 862;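 active means inhibition above the mean inhibition across all screened compounds plus 3 SD, cut at about 44% in these data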
STAT3 act-1 – STAT3 signaling activation; U3A cells, IL-6 STAT3-luciferase reporter, luminescence; 100% = signal with IL-6 EC80 alone; activation (% of control), % at 5.6 µM; 190,000 compounds, 0.91% hits;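 active means activation above the screen-wide mean of compound activation plus 3 SD, cut at about 130% in these data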
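Assay system – human STAT1-deficient U3A cells with stable STAT3-luciferase reporter · Also added – IL-6 (33 ng/mL) · Schedule – compound 1 h, then IL-6 6 h at 37 °C · Technique – reporter luminescence signal · Evaluation – % activation versus median of IL-6-stimulated wells · Benchmarks – IL-6-only wells as 100% reference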
STAT3 act-2 – STAT3 activation, confirmation assay; 1,200 compounds, 64% hits; AID 1267; U3A STAT3-luciferase reporter, IL-6 potentiation, luminescence; U3A cells lack STAT1; 100 means same as IL-6 alone; shares compounds with STAT3 act-1; potentiation (% of control), % at 5.7 µM;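 active means percent activation of the STAT3 luciferase reporter above a set limit taken from the earlier primary screen, cut at about 130% in these data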
NFkB act STAT3ct – NF-kappaB activation in STAT3 activator counter-screen. activation (% of control), % at 5.7 µM. shares compounds with STAT3 act-1. human cells, NF-kappaB reporter activation. 1,200 compounds, 11% hits; in the data active means activation above about 120%;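 further: reporter induced by TNF-alpha stimulation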
STAT1 act – counter-screen for STAT3 activators: STAT1 activation | NIH 3T3 STAT1-luciferase reporter, IFN-gamma, luminescence | AID 1318 | activation (% of control), % at 5.7 µM | 1,200 compounds, 13% hits | shares compounds with STAT3 act-1;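 active means activation above the solvent-only control well mean plus 3 SD, set per screening run, cut at about 120% in these data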
Hits are given with their value; n = inactive; x = not tested or not shown. A selection: hits, their analogues and other compounds. The true share with any hit is near 1.8%.

SMILES | STAT1 blocker | C8 TRAIL sens | PPC-1+TRAIL kill | STAT3 inh | STAT3 act-1 | STAT3 act-2 | NFkB act STAT3ct | STAT1 act
Cc1ccc(N)cc1NC(=O)CN1CCOCC1 | x | n | x | x | x | x | x | x
Cc1nc(NC(=O)CC(C)C)sc1-c1csc(Nc2ccc(Cl)cc2)n1 | n | n | n | n | 141.3 | n | n | n
CN1CCC(N(C)C(=O)c2ccc(Cl)c(S(=O)(=O)Nc3cc(Cl)ccc3Cl)c2)CC1 | x | n | x | x | x | x | x | x
CN1N=C(C(=O)N2CCc3c([nH]c4ccccc34)C2c2ccccc2Cl)CCC1=O (stereo not given) | n | n | n | n | 156.2 | 177.9 | 121.4 | 122.6
Cc1cc(NC(=O)C(C)C)n(-c2nc3ccccc3s2)n1 | n | n | n | n | 143 | 163 | n | n
CN1CCN(C(=O)CNc2ccc(C(F)(F)F)cc2[N+](=O)[O-])CC1 | n | n | n | n | 161.8 | 156.7 | n | n
S=C1NC2(CCCC2)Nc2ccccc21 | n | n | n | n | 143 | 144 | n | n
CC(=O)c1cccc(NC(=O)CCn2c(=O)oc3ccccc32)c1 | x | n | x | x | x | x | x | x
Cn1c(CN2CCN(c3cccc(Cl)c3)CC2)nc2ccccc21 | n | n | n | n | 138.6 | n | n | n
Cc1nc2ccccn2c1-c1csc(Nc2cccc(O)c2)n1 | n | n | x | n | n | x | x | x
NC1=NC[C@@H](Cc2ccc(O)cc2)N1CCc1cc(C(F)(F)F)cc(C(F)(F)F)c1 | x | n | n | x | x | x | x | x
Cc1ccc(NC(=O)COC(=O)CNC(=O)c2cccs2)cc1S(=O)(=O)N1CCOCC1 | x | n | x | x | x | x | x | x
Cc1nc(NC(=O)c2ccco2)sc1-c1csc(Nc2ccc(Cl)cc2)n1 | n | n | n | n | 145.5 | n | n | n
Cn1c2ccccc2c2ncn(CCCN3CCOCC3)c(=O)c21 | n | n | n | n | 139.8 | 153.6 | n | n
Cc1cccc(C)c1Nc1nnc(SC/C(O)=C(\C#N)c2nc3ccccc3[nH]2)s1 | n | n | n | n | 143.1 | 152.3 | n | n
Fc1ccc(/C=C\c2nccc3c2[nH]c2ccccc23)cc1 | n | n | n | n | 137.5 | 148.2 | n | n
CC1CC(=O)C2=C(C1)Nc1ccccc1N=C2 (stereo not given) | n | n | n | n | n | x | x | x
O=C(N/N=C/c1ccc([N+](=O)[O-])s1)c1ccncc1 | n | n | n | n | n | x | x | x
Cc1ccc2sc(N(CCCN(C)C)C(=O)c3ccc(S(=O)(=O)N(C)C)cc3)nc2c1C | n | n | n | n | n | x | x | x
C/C(O)=C(\N=Nc1cc(C)ccc1O)C(N)=O | n | n | n | n | 143 | 175 | 129 | 136
Cc1cc(Br)ccc1NC(=O)CN(C)C(=O)Cn1c(=O)cnc2ccccc21 | x | n | x | x | x | x | x | x
O=C(CN1C(=O)/C(=C/c2c(F)cccc2Cl)Oc2ccccc21)NCc1ccco1 | n | x | n | n | 153.9 | 187.3 | n | n
O=C(c1cc[n+]([O-])cc1)N1CCc2c([nH]c3ccccc23)C1c1ccccc1Cl (stereo not given) | n | n | n | n | 176.5 | 155.0 | n | n
CCOc1ccc(CN2CCN(Cc3cc4ccccc4[nH]3)CC2CCO)cc1 (stereo not given) | n | n | n | n | 143.1 | 191.2 | n | n
Cc1cc2nc(-c3ccc[nH]c3=O)n(Cc3ccc(F)cc3)c2cc1C | x | n | x | x | x | x | x | x
SMILES | STAT1 blocker | C8 TRAIL sens | PPC-1+TRAIL kill | STAT3 inh | STAT3 act-1 | STAT3 act-2 | NFkB act STAT3ct | STAT1 act
COc1ccc(Cl)cc1-c1nc(-c2ccc(Br)o2)no1 | n | n | n | n | 174 | 160 | n | n
N#Cc1c(C(F)(F)F)cc(-c2ccccc2)nc1SCCN1CCOCC1 | n | n | n | n | 151.6 | 145.6 | n | n
CCCCCC(=O)Nc1nc(C)c(-c2csc(Nc3cc(Cl)ccc3C)n2)s1 | n | n | n | n | n | x | x | x
CCOC(=O)Cn1c(O)c(N=NC(=O)OC)c2ccccc21 | x | n | n | x | x | x | x | x
Cn1nnnc1SCc1cccc2ccccc12 | n | n | n | n | n | x | x | x
Cc1ccc(-c2cc(C(=O)N3CCN(c4ccccc4O)CC3)c3ccccc3n2)cc1 | x | n | x | x | x | x | x | x
Cc1ccc(-n2c(C)nc3oc4ccccc4c(=O)c3c2=O)cc1 | n | n | n | n | 149 | 159 | 122 | 135
COc1ccccc1NC(=O)COC(=O)Cc1c[nH]c2ccccc12 | n | n | n | n | 140.7 | 141.9 | n | n
Cn1ncc(Br)c1C(=O)Nc1c(F)c(F)cc(F)c1F | n | n | n | n | 139 | 137 | n | 148
O=C(NCc1ccccc1)C(C1CC1)n1c(=O)c(-c2ccco2)nc2ccccc21 (stereo not given) | x | n | x | x | x | x | x | x
CN(C)c1ccc2c(c1)OC(N)=C(C#N)C2c1cccc(F)c1 (stereo not given) | n | n | n | n | 146 | n | 153 | n
Cn1nnnc1SCc1nc2ccccc2s1 | n | n | n | n | 139.2 | 139.4 | n | 124.3
COc1ccc(C2C3=C(COC3=O)Oc3cc4c(cc32)OCO4)cc1OC (stereo not given) | x | n | x | x | x | x | x | x
CCCC[C@@H]1CNCCN1CCc1cc(C(F)(F)F)cc(C(F)(F)F)c1 | x | n | x | x | x | x | x | x
CN1c2ccccc2C(O)=C(C(=S)Nc2ccc(Cl)cc2)S1(=O)=O | n | n | n | n | n | x | x | x
CCn1c(C)c(/C=N/Nc2nc3ccccc3s2)c2ccccc21 | n | n | n | n | 136.4 | n | n | n
CCOc1ccccc1C1C2=C(COC2=O)Nc2cc3c(cc21)OCO3 (stereo not given) | n | n | n | n | 141 | n | 131 | n
COc1cc(-c2cc(C(=O)N3CCN(c4ccccn4)CC3)c3ccccc3n2)cc(OC)c1OC | n | n | x | n | n | x | x | x
CC1(C)CC(=O)C2=C(C1)N(c1ccccc1C#N)C(N)=C(C#N)C2c1cccs1 (stereo not given) | n | n | n | n | 140 | 149 | n | n
CC1=NC(=O)C(N=Nc2ccccc2)N1c1ccccc1 (stereo not given) | n | n | n | n | 163.0 | 161.9 | 125.4 | 160.3
O=C(Nc1nc2ccccc2s1)c1ccc2c(c1)S(=O)(=O)c1ccccc1C2=O | n | x | n | n | 140 | n | n | n
CCn1cc(CN2CCc3c([nH]c4ccccc34)C2c2cccc(O)c2)c(C)n1 (stereo not given) | n | n | n | n | 142 | 140 | n | n
